Assay outcomes deposited in PubChem BioAssay by several laboratories.
Most compounds without a hit are left out; they make up all but 0.99% or so of the library.
NPR1 activator – GC-A (human) enzyme activation; AID 1671463; P16066; activation, % at 10 µM; 0.14% of 370,000 active; HEK293 GC-A cells, cGMP TR-FRET, EC30 ANP; 0% at EC30 ANP, 100% saturating ANP; in the data active means activation above about 40%
CaV13 ICDI inh – Disruptors of the CACNA1D IQ motif to Ca2+-dependent inactivation inhibitor domain association, primary screening, Förster resonance energy transfer in intact living …. HEK cells, CFP/YFP FRET ICDI-IQ, plate reader, 10 min; percent FRET-ratio fall versus neutral wells. 0.098% of 340,000 active. AID 743397. inhibition, % at 12.3 µM;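 active means mean replicate inhibition of at least 30% and at least 1% of replicates passing that level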
NPR2 activator – GC-B (human) receptor activation; 0.11% of 370,000 active; HEK293-GC-B cells, CNP EC30, cGMP TR-FRET; 0% at EC30 CNP, 100% saturating CNP; activation, % at 10 µM;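 active means activation at 10 µM reaching about 35% in either raw or pattern-adjusted values, limit read from the data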
Target sequence (P20594 whole entry, looked up): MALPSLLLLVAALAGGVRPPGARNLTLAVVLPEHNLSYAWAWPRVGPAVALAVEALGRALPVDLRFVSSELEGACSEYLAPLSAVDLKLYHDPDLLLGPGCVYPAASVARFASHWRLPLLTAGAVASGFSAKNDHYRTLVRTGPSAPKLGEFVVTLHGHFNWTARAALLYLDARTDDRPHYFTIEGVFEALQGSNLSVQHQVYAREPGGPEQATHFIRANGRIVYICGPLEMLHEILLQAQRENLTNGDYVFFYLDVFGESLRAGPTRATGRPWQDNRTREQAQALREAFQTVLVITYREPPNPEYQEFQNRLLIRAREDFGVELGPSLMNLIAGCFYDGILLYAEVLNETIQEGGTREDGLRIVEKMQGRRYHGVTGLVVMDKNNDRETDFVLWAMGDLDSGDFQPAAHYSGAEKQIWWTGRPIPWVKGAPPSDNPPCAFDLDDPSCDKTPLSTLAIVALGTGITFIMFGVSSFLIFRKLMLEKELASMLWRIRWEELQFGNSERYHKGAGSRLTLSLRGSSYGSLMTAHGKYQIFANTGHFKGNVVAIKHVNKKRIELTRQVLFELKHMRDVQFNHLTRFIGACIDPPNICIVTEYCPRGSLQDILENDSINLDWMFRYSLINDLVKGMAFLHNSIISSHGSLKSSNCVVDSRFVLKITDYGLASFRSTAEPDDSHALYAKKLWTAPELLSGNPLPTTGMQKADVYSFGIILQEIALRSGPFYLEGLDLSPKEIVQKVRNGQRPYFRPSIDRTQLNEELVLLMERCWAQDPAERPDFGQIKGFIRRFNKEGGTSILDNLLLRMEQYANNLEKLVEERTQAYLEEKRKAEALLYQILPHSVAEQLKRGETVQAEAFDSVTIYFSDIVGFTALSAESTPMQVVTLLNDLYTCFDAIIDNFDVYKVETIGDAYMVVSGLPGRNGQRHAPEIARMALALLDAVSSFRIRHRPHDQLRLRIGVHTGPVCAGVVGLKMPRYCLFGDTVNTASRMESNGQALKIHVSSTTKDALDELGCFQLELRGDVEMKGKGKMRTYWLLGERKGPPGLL
Casp6 inh – inhibitors of human caspase-6. purified caspase-6, Z-VEID-R110 cleavage fluorescence. inhibition, % at 12.5 µM. 0.53% of 350,000 active. AID 686996;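 active means mean inhibition across replicates at least about 35%, with every replicate also reaching that limit, limit read from the data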
NSD2 inh – inhibitors of human histone methyltransferase NSD2 | inhibition, % at 12.5 µM | NSD2 peptide methylation, AlphaScreen, 120 min | O96028 | 0.54% of 310,000 active; in the data active means inhibition above about 50%
FN deposition inh – fibronectin deposition inhibition; AH1F fibroblasts, Alexa488-fibronectin deposition fluorescence, overnight; inhibition, % at 12.6 µM; 0.086% of 350,000 active; AID 743247;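 active means mean inhibition across replicates of 30% or more, regardless of how many single replicates reach that level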
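Measured by – fluorescence 485/525 nm · System – AH1F fibroblast monolayer, labelled fibronectin deposition · Amount – 10000 cells per well · Buffer or medium – serum-reduced DMEM (2% serum) · Doses – single dose, pinned · Also added – fluorescent fibronectin at 24 nM final · Schedule – 1 h cell attachment, overnight exposure to compound and label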
A number is an active result; – = inactive; · = no result shown.

SMILES	NPR1 activator	CaV13 ICDI inh	NPR2 activator	Casp6 inh	NSD2 inh	FN deposition inh
CN1C(=O)c2cc(NS(C)(=O)=O)ccc2OC[C@H]2O[C@@H](CC(=O)O)CC[C@@H]21	·	·	·	–	·	–
CC(=O)Nc1c2c(nn1-c1ccccc1C)CS(=O)(=O)C2	–	–	–	–	–	–
Cc1ccc(C2CC(=O)Oc3cc(O)ccc32)cc1 (stereo unspecified)	57.0	–	–	·	·	–
CCN1[C@@H]2c3ccc(-c4ccccc4OC)c(=O)n3C[C@@H]2[C@@H](CO)[C@@H]1C(=O)NCC1CC1	·	·	·	–	·	·
CCOc1ccccc1NC(=O)CSc1ncnc2c1oc1ccccc12	–	–	–	·	–	–
O=C(Oc1ccccc1)c1cc(O)c(O)c(O)c1	·	·	·	·	116	·
O=C1/C(=C\c2cccc(O)c2O)SC(=S)N1Cc1ccccc1	–	–	–	–	52	–
Cc1c(NC(=O)CN2C(=O)c3cccc4cccc2c34)c(=O)n(-c2ccccc2)n1C	–	–	–	·	–	–
C[C@@H]1CN([C@H](C)CO)S(=O)(=O)c2ccc(C#CCN(C)C)cc2O[C@H]1CN(C)C(=O)C1CCC1	·	·	·	–	·	·
COc1ccc(NC(=S)N/N=C2\CC(C)(C)Oc3ccc(O)cc32)cc1	–	–	–	–	–	–
Nc1sc(Cc2ccccc2)cc1C(=O)c1c(-c2ccccc2)[nH]c2ccccc12	60.4	–	–	–	·	·
CN(C)CC(=O)N1[C@H](CO)[C@@H](c2ccccc2)C12CN(CCC(F)(F)F)C2	·	·	·	–	·	–
O=C(O)c1ccc(Nc2cc(Cl)c3nonc3c2[N+](=O)[O-])cc1	–	–	–	·	–	–
O=C1Nc2cc(Cl)cnc2N2CCCC12 (stereo unspecified)	–	–	–	39.7	·	–
COc1ccc(Oc2cn[nH]c2-c2ccc(O)cc2O)cc1	–	·	–	·	–	·
COCCn1c(SCC(=O)NC(=O)NC(C)C)nc2ccccc21	42	–	–	·	–	·
COc1ccccc1-c1cc(C(F)(F)F)nc(S(=O)(=O)CCCC(=O)NCc2ccc(F)cc2)n1	75	–	–	–	–	–
Cc1cccn2c(=O)c(/C=C(\C#N)C(N)=O)c(N3CCN(c4ccccc4)CC3)nc12	–	–	–	–	–	·
COc1ccc(NC(=O)N(C)C[C@H]2OCCCC[C@H](C)Oc3ccc(NC(=O)Nc4ccc(F)cc4)cc3C(=O)N([C@H](C)CO)C[C@@H]2C)cc1	·	·	·	–	·	·
CCOC(=O)N1CCN(C(=O)CSCC(=O)Nc2nc(-c3ccc(Cl)s3)cs2)CC1	42.2	–	–	·	–	–
CN(c1ncc(C(F)(F)F)cc1Cl)n1cc(C(N)=O)c2ccccc2c1=O	–	–	–	·	110.1	·
C[C@H](CO)N1C[C@H](C)[C@@H](CN(C)C(=O)C2CCCCC2)Oc2ncc(-c3ccccc3)cc2C1=O	·	·	·	–	·	·
COc1ccccc1NC(=S)N/N=C1\CC(C)(C)Oc2ccc(O)cc21	42.1	–	–	–	–	–
C[C@H]1CN([C@@H](C)CO)C(=O)c2cc(NC(=O)CCCN(C)C)ccc2O[C@H]1CN(C)C(=O)NC1CCCCC1	·	·	·	–	·	–
Cc1ccc(Cl)cc1NC(=O)C1CCCC1	·	·	·	·	–	·
SMILES	NPR1 activator	CaV13 ICDI inh	NPR2 activator	Casp6 inh	NSD2 inh	FN deposition inh
COc1ccc(-c2c(C(C)=O)c(C)nc3sc4c(=N)n(N)cnc4c23)cc1	–	–	–	·	–	–
c1csc(CNc2ncnc3ccc(-c4ccoc4)cc23)c1	–	–	–	–	·	–
O=C(N[C@H](Cc1ccccc1)C(=O)N1CCN(C(=O)N2CCCCC2)CC1)[C@H]1O[C@@H](n2ccc(=O)[nH]c2=O)[C@H](O)[C@@H]1O	–	–	–	–	·	–
COCCNc1nnnc2c1sc1nc(N3CCOCC3)c3c(c12)CC(C)(C)OC3	–	–	–	–	·	–
COc1cc(Cl)cc(C(c2c(C(=O)O)[nH]c3ccccc23)c2c(C(=O)O)[nH]c3ccccc23)c1O	–	–	–	–	–	–
CN1CCCN(S(=O)(=O)c2ccc(Cl)c(Cl)c2)CC1	·	–	·	–	–	–
COC(=O)c1ccc2nc(-c3ccc(C)cc3)c(Cc3ccccc3)n2c1	–	–	39.1	–	·	–
C[C@@H]1CN([C@@H](C)CO)C(=O)c2cccc(NS(=O)(=O)c3cn(C)cn3)c2O[C@@H]1CN(C)C(=O)Nc1cccc2ccccc12	·	·	·	–	·	–
CCCCCCCCCCCCCCCCn1cc[n+](C)c1	–	–	–	–	–	33.9
COc1ccc(NC(=O)N(C)C[C@H]2Oc3ccc(NS(=O)(=O)c4ccc(Cl)cc4)cc3CC(=O)N([C@@H](C)CO)C[C@H]2C)cc1	·	·	·	–	·	·
Cc1ccc(C2c3[nH]c4ccccc4c3C[C@H]3C(=O)N(c4ccccc4C(=O)N4CCC(C(=O)O)CC4)C(=O)N23)cc1 (stereo partly specified)	–	·	–	–	·	·
O=C([C@H]1[C@H](CO)[C@H]2Cn3c(cccc3=O)[C@H]2N1Cc1ccccn1)N1CCC(Cc2ccccc2)CC1	·	·	·	40.8	·	·
CCc1cccc(NC(=O)CCS(=O)(=O)c2ccc(Br)cc2)c1	–	–	–	72	–	–
OC(CNC1CCCCC1)COCCOc1ccc(Br)cc1 (stereo unspecified)	–	–	–	47	–	–
COc1ccc(-c2nc3ccccc3n2Cc2ccccc2)cc1	–	·	39	·	–	·
Nc1nc(-c2ccco2)c(-c2ccco2)s1	–	–	–	·	–	·
Cc1ccc(C)c(-n2c(Cc3cc(=O)[nH]c(=O)[nH]3)nnc2SC(C)C)c1	–	39	–	–	·	–
COC(=O)c1ccc(CSc2ncnc3c2sc2nc(N4CCOCC4)c4c(c23)CCCC4)o1	49.6	–	61.7	·	–	–
CCCN1CCN(C(=O)c2ccc(CS(=O)c3ccc(Br)cc3)o2)CC1 (stereo unspecified)	–	35	–	–	–	–
N=c1c(C(=O)NCC2CCCO2)cc2c(=O)n3ccccc3nc2n1Cc1ccccc1 (stereo unspecified)	–	–	–	–	–	–
CCCC(=O)Nc1nc(-c2ccc(Cl)s2)cs1	54.8	–	–	–	–	–
O=C(C[C@@H]1C=C[C@H](NC(=O)C2CC2)[C@H](CO)O1)Nc1nccs1	·	·	·	83	·	–
